Measurements as given in ChEMBL document CHEMBL3232844, “Synthesis and structure activity relationships of schweinfurthin indoles” (2014).

What was measured:
Type in all cases: functional
[1] = Cytotoxicity against human OVCAR8 cells
Procedure, shortened: (§1)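 Tested in a 60-cell-line human tumor panel screen; the read-out is growth inhibition, reported as GI50 for each cell line.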

[2] = system: A498; experiment: Cytotoxicity against human A498 cells; procedure, shortened: as §1
[3] = system: SF-539; experiment: Cytotoxicity against human SF539 cells; procedure, shortened: as §1
[4] = system: BT-549; experiment: Cytotoxicity against human BT549 cells; procedure, shortened: as §1
[5] = Cytotoxicity against human NCI-ADR-RES cells; procedure, shortened: as §1
[6] = system: RXF 393; experiment: Cytotoxicity against human RXF393 cells; procedure, shortened: as §1
[7] = system: DU-145; experiment: Cytotoxicity against human DU145 cells; procedure, shortened: as §1
[8] = system: T47D; experiment: Cytotoxicity against human T47D cells
Procedure, shortened: (§2)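 Cell line run as part of the 60-cell-line screening panel; growth inhibition was reported as a GI50 for each line.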

[9] = system: MDA-MB-231; experiment: Cytotoxicity against human MDA-MB-231 cells; procedure, shortened: as §1
[10] = Cytotoxicity against human UACC62 cells; procedure, shortened: as §2
[11] = Cytotoxicity against human UACC257 cells; procedure, shortened: as §2
[12] = system: SK-OV-3; experiment: Cytotoxicity against human SKOV3 cells; procedure, shortened: as §1
[13] = system: HL-60(TB); experiment: Cytotoxicity against human HL-60(TB) cells
Procedure, shortened: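 Tested within the NCI 60-cell-line screen, with GI50 as the read-out. Values are the average of two independent experiments. The lowest concentration tested was 10 nM.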

[14] = system: CCRF-CEM; experiment: Cytotoxicity against human CCRF-CEM cells
[15] = Cytotoxicity against human OVCAR3 cells; procedure, shortened: as §1
[16] = system: MCF7; experiment: Cytotoxicity against human MCF7 cells; procedure, shortened: as §1
[17] = system: SK-MEL-2; experiment: Cytotoxicity against human SK-MEL-2 cells; procedure, shortened: as §1
[18] = system: ACHN; experiment: Cytotoxicity against human ACHN cells; procedure, shortened: as §1
[19] = system: KM12; experiment: Cytotoxicity against human KM12 cells; procedure, shortened: as §1
[20] = system: 786-0; experiment: Cytotoxicity against human 786-0 cells; procedure, shortened: as §1
[21] = system: MDA-MB-468; experiment: Cytotoxicity against human MDA-MB-468 cells; procedure, shortened: as §1
[22] = system: SNB-19; experiment: Cytotoxicity against human SNB19 cells; procedure, shortened: as §1
[23] = read-out: pLC50 (the source's name) (converted)

With COc1cc(/C=C/c2cc(OC)c3ccn(C)c3c2)cc2c1O[C@]1(C)CC[C@@H](O)C(C)(C)[C@H]1C2 the CC50 ([1]; OVCAR-8, read-out: pLC50 (the source's name) (converted)) was greater than 100 µM, the TGI ([1]; OVCAR-8, read-out: pTGI (converted)) was greater than 100 µM and the GI50 [2] was 0.407 µM. The CC50 [2, 23] was greater than 100 µM, the TGI ([2]; read-out: pTGI (converted)) was 8.13 µM and the GI50 [3] was 0.214 µM. For the same molecule, the CC50 [3, 23] was 57.5 µM, the TGI ([3]; read-out: pTGI (converted)) was 5.5 µM and the GI50 [4] was 2.82 µM. For the same molecule, the CC50 [4, 23] was greater than 100 µM, the TGI ([4]; read-out: pTGI (converted)) was 30.9 µM and the GI50 [5] was 6.46 µM. For the same molecule, the CC50 [5, 23] was greater than 100 µM, the TGI ([5]; read-out: pTGI (converted)) was greater than 100 µM and the GI50 [6] was 0.0447 µM. For the same molecule, the LC50 [6] was 4.27 µM, the TGI ([6]; read-out: pTGI (converted)) was 0.275 µM and the GI50 [7] was 2.45 µM. For the same molecule, the LC50 (50% lethal concentration) [7] was greater than 100 µM, the TGI ([7]; read-out: pTGI (converted)) was 66.1 µM and the GI50 [8] was 4.37 µM. The CC50 [8, 23] was greater than 100 µM, the TGI ([8]; read-out: pTGI (converted)) was 38.9 µM and the GI50 [9] was 1.48 µM. The LC50 [9] was greater than 100 µM, the TGI ([9]; read-out: pTGI (converted)) was 33.9 µM and the GI50 ([10]; UACC-62) was 0.355 µM. The CC50 ([10]; UACC-62, read-out: pLC50 (the source's name) (converted)) was 23.4 µM, the TGI ([10]; UACC-62, read-out: pTGI (converted)) was 2.19 µM and the GI50 ([11]; UACC-257) was 2.45 µM. It also gave a CC50 ([11]; UACC-257, read-out: pLC50 (the source's name) (converted)) greater than 100 µM, a TGI ([11]; UACC-257, read-out: pTGI (converted)) of 35.5 µM and a GI50 [12] of 2.57 µM. The LC50 [12] was greater than 100 µM, the TGI ([12]; read-out: pTGI (converted)) was greater than 100 µM and the GI50 [13] was 1.2 µM. For the same molecule, the CC50 [13, 23] was greater than 100 µM, the TGI ([13]; read-out: pTGI (converted)) was 38.9 µM and the GI50 [14] was 0.457 µM. The CC50 [14, 23] was greater than 100 µM, the TGI ([14]; read-out: pTGI (converted)) was 9.33 µM and the GI50 ([15]; OVCAR-3) was 6.46 µM. It also gave a CC50 ([15]; OVCAR-3, read-out: pLC50 (the source's name) (converted)) of 57.5 µM, a TGI ([15]; OVCAR-3, read-out: pTGI (converted)) of 23.4 µM and a GI50 [16] of 1.51 µM. For the same molecule, the LC50 [16] was 66.1 µM, the TGI ([16]; read-out: pTGI (converted)) was 14.5 µM and the GI50 [17] was 0.851 µM. It also gave a CC50 [17, 23] greater than 100 µM, a TGI ([17]; read-out: pTGI (converted)) of 20.4 µM and a GI50 [18] of 1 µM. For the same molecule, the LC50 (concentration killing 50% of cells) [18] was greater than 100 µM, the TGI ([18]; read-out: pTGI (converted)) was 87.1 µM and the GI50 [19] was 2 µM. The CC50 [19, 23] was 41.7 µM, the TGI ([19]; read-out: pTGI (converted)) was 11.2 µM and the GI50 [20] was 0.214 µM. It also gave an LC50 (concentration killing 50% of cells) [20] greater than 100 µM, a TGI ([20]; read-out: pTGI (converted)) of 2.4 µM and a GI50 [21] of 1.23 µM. The LC50 [21] was greater than 100 µM, the GI50 [22] was 1.38 µM and the CC50 [22, 23] was greater than 100 µM. It also gave a TGI ([22]; read-out: pTGI (converted)) greater than 100 µM.
